Test results reported in ChEMBL document CHEMBL3865784 (Eur J Med Chem, 2016).
The source made the active and inactive calls. No cut-off for these calls is given here.

What was measured:
[1] = Cytotoxicity against human SF295 cells overexpressing NQO1 assessed as reduction in cell viability after 72 hrs by MTT assay; assay type: functional, cell-based; conditions: SF-295, 72 h
PC-3 [2] = test: Induction of apoptosis in human PC3 cells assessed as externalization of phosphatidylserine on cell surface by measuring early apoptotic cells at 5 uM pretreated with NAC measured after 6 hrs by Annexin-V/FITC/PI staining by flow cytometry (reference value: 0.93 +/- 0.05%); assay type: functional
PC-3 [3] = test: Induction of apoptosis in human PC3 cells assessed as externalization of phosphatidylserine on cell surface by measuring early apoptotic cells at 5 uM after 6 hrs by Annexin-V/FITC/PI staining by flow cytometry (reference value: 0.93 +/- 0.05%); assay type: functional
PC-3 [4] = test: Induction of apoptosis in human PC3 cells assessed as externalization of phosphatidylserine on cell surface by measuring early apoptotic cells at 5 uM cotreated with NQO1 inhibitor dicoumarol measured after 6 hrs by Annexin-V/FITC/PI staining by flow cytometry (reference value: 0.93 +/- 0.05%); assay type: functional; set-up: scale not given: the % may be the effect or the level left
[5] = Cytotoxicity against human MDA-MB-435 cells overexpressing NQO1 assessed as reduction in cell viability after 72 hrs by MTT assay; assay type: functional, cell-based; conditions: MDA-MB-435, 72 h
How it was run: (§1)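 Cancer lines from NCI, grown in RPMI 1640 with 10% FBS, 2 mM L-glutamine, penicillin/streptomycin, 37 °C, 5% CO2; seeded 0.1 × 10^6 cells/well (HL-60) or 0.7 × 10^5 cells/well (solid tumours). Compounds in DMSO, final 0.1% v/v; DMSO vehicle as negative control.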

[6] = Cytotoxicity against human PC3 cells overexpressing NQO1 assessed as reduction in cell viability after 72 hrs by MTT assay; assay type: functional, cell-based; conditions: PC-3, 72 h
[7] = Cytotoxicity against NQO1-deficient chinese hamster V79 cells assessed as reduction in cell viability after 72 hrs by MTT assay; assay type: toxicity, cell-based, Cricetulus griseus; conditions: v79
PC-3 [8] = test: Induction of apoptosis in human PC3 cells assessed as externalization of phosphatidylserine on cell surface by measuring late apoptotic cells at 5 uM cotreated with NQO1 inhibitor dicoumarol measured after 6 hrs by Annexin-V/FITC/PI staining by flow cytometry (reference value: 0%); assay type: functional; set-up: scale not given: the % may be the effect or the level left
[9] = Cytotoxicity against NQO1-deficient human HL60 cells assessed as reduction in cell viability after 72 hrs by MTT assay; assay type: functional, cell-based; conditions: HL-60, 72 h; how it was run: as §1
PC-3 [10] = test: Induction of apoptosis in human PC3 cells assessed as externalization of phosphatidylserine on cell surface by measuring late apoptotic cells at 5 uM pretreated with NAC measured after 6 hrs by Annexin-V/FITC/PI staining by flow cytometry (reference value: 0%); assay type: functional
[11] = Cytotoxicity against NQO1-deficient human PBMC assessed as reduction in cell viability after 72 hrs by MTT assay; assay type: toxicity, cell-based; conditions: pbmc
Mus musculus = species: Mus musculus; test: Cytotoxicity against NQO1-deficient mouse L929 cells assessed as reduction in cell viability after 72 hrs by MTT assay; assay type: toxicity, cell-based; conditions: l929
[12] = Cytotoxicity against human OVCAR8 cells overexpressing NQO1 assessed as reduction in cell viability after 72 hrs by MTT assay; assay type: functional, cell-based; conditions: OVCAR-8, 72 h; how it was run: as §1
PC-3 [13] = test: Induction of apoptosis in human PC3 cells assessed as externalization of phosphatidylserine on cell surface by measuring late apoptotic cells at 5 uM after 6 hrs by Annexin-V/FITC/PI staining by flow cytometry (reference value: 0%); assay type: functional
HL-60 [14] = test: Selectivity index, ratio of IC50 for NQO1-deficient chinese hamster V79 cells to IC50 for NQO1-deficient human HL60 cells; assay type: functional
How it was run: (§2)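 Selectivity index is IC50 in the normal cells divided by IC50 in the cancer line. Normal cells: V79 and L929 in DMEM, PBMC in RPMI with phytohaemagglutinin. Cancer lines in RPMI with 10% FBS, seeded at 0.1 × 10^6 (HL-60) or 0.7 × 10^5 cells/well (solid tumors). Absorbance 550 nm; nonlinear regression.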

HL-60 [15] = test: Selectivity index, ratio of IC50 for NQO1-deficient human PBMC to IC50 for NQO1-deficient human HL60 cells; how it was run: as §2
SF-295 [16] = test: Selectivity index, ratio of IC50 for NQO1-deficient chinese hamster V79 cells to IC50 for human SF295 cells overexpressing NQO1; how it was run: as §2
L929 [17] = test: Selectivity index, ratio of IC50 for NQO1-deficient mouse L929 cells to IC50 for human PC3 cells overexpressing NQO1; how it was run: as §2
L929 [18] = test: Selectivity index, ratio of IC50 for NQO1-deficient mouse L929 cells to IC50 for NQO1-deficient human HL60 cells; assay type: functional; how it was run: as §2
SF-295 [19] = test: Selectivity index, ratio of IC50 for NQO1-deficient human PBMC to IC50 for human SF295 cells overexpressing NQO1; how it was run: as §2
V79 [20] = test: Selectivity index, ratio of IC50 for NQO1-deficient chinese hamster V79 cells to IC50 for human MDA-MB-435 cells overexpressing NQO1; how it was run: as §2
L929 [21] = test: Selectivity index, ratio of IC50 for NQO1-deficient mouse L929 cells to IC50 for human SF295 cells overexpressing NQO1; how it was run: as §2
L929 [22] = test: Selectivity index, ratio of IC50 for NQO1-deficient mouse L929 cells to IC50 for human OVCAR8 cells overexpressing NQO1; how it was run: as §2
OVCAR-8 [23] = test: Selectivity index, ratio of IC50 for NQO1-deficient human PBMC to IC50 for human OVCAR8 cells overexpressing NQO1
How it was run: as §2, with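 “line. All IC50s come from 72 h MTT assays.” for “line.”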

PC-3 [24] = test: Selectivity index, ratio of IC50 for NQO1-deficient human PBMC to IC50 for human PC3 cells overexpressing NQO1; how it was run: as §2
OVCAR-8 [25] = test: Selectivity index, ratio of IC50 for NQO1-deficient chinese hamster V79 cells to IC50 for human OVCAR8 cells overexpressing NQO1
How it was run: as §2, with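 “line. All IC50s come from 72 h MTT assays.” for “line.”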

[26] = Selectivity index, ratio of IC50 for NQO1-deficient human PBMC to IC50 for human MDA-MB-435 cells overexpressing NQO1; how it was run: as §2
L929 [27] = test: Selectivity index, ratio of IC50 for NQO1-deficient mouse L929 cells to IC50 for human MDA-MB-435 cells overexpressing NQO1; how it was run: as §2
V79 [28] = test: Selectivity index, ratio of IC50 for NQO1-deficient chinese hamster V79 cells to IC50 for human PC3 cells overexpressing NQO1; how it was run: as §2
[29] = Cytotoxicity against human HCT116 cells expressing NQO1 assessed as reduction in cell viability after 72 hrs by MTT assay; assay type: functional, cell-based; conditions: HCT-116, 72 h; how it was run: as §1
HCT-116 [30] = test: Selectivity index, ratio of IC50 for NQO1-deficient chinese hamster V79 cells to IC50 for human HCT116 cells expressing NQO1
How it was run: as §2, with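 “line. All IC50s come from 72 h MTT assays.” for “line.”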

HCT-116 [31] = test: Selectivity index, ratio of IC50 for NQO1-deficient human PBMC to IC50 for human HCT116 cells expressing NQO1
How it was run: as §2, with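 “line. All IC50s come from 72 h MTT assays.” for “line.”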

[32] = target: NAD(P)H dehydrogenase [quinone] 1 (Homo sapiens) (UniProt P15559); test: Activation of NQO1 in human PC3 cells assessed as induction of ROS generation at 5 uM after 1 hr by H2DCFDA probe based flow cytometric analysis; assay type: cell-based; conditions: PC-3
NAD(P)H dehydrogenase [quinone] 1 (Homo sapiens), sequence (P15559 whole entry): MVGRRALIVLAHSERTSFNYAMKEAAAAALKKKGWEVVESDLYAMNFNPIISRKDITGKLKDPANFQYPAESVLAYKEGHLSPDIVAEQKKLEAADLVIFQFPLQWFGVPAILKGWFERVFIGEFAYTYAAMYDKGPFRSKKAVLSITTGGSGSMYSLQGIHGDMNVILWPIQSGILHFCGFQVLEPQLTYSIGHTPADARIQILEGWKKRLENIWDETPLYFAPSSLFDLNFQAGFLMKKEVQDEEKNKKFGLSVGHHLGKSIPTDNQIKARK

HCT-116 [33] = test: Selectivity index, ratio of IC50 for NQO1-deficient mouse L929 cells to IC50 for human HCT116 cells expressing NQO1
How it was run: as §2, with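 “line. All IC50s come from 72 h MTT assays.” for “line.”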

SMILES	IC50 [1]	Activity (PC-3 [3])	IC50 [5]	IC50 [6]	IC50 [7]	IC50 [9]	IC50 [11]	IC50 (Mus musculus)	IC50 [12]	Ratio IC50 (HL-60 [14])	Ratio IC50 (HL-60 [15])	Ratio IC50 (L929 [17])	Ratio IC50 (L929 [18])	Ratio IC50 (V79 [20])	Ratio IC50 (L929 [21])	Ratio IC50 (L929 [22])	Ratio IC50 (OVCAR-8 [23])	Ratio IC50 (PC-3 [24])	Ratio IC50 (OVCAR-8 [25])	Ratio IC50 [26]	further results
CC1(C)OC2=C(C(=O)C(=O)c3ccccc32)C1n1cc(C[Se]c2ccccc2)nn1 (configuration not stated)	1.31 µM	15.07%	1.06 µM	2.43 µM	2.65 µM	1.29 µM	1.76 µM	2.3 µM	2.26 µM	–	–	–	–	–	–	–	–	–	–	–	Activity (PC-3 [2]): 1.12%; Activity (PC-3 [4]): 1.26%; Activity (PC-3 [8]): 0%; Activity (PC-3 [10]): 0%
O=c1oc2ccccc2c(O)c1Cc1c(O)c2ccccc2oc1=O [DICUMAROL]	–	0.95%	–	–	–	–	–	–	–	–	–	–	–	–	–	–	–	–	–	–	Activity (PC-3 [13]): 0%
O=C1C(=O)c2ccccc2C2=C1CC(Cn1cc(C[Se]c3ccccc3)nn1)O2 (configuration not stated)	0.22 µM	–	0.29 µM	0.24 µM	0.44 µM	0.13 µM	1.31 µM	0.62 µM	0.07 µM	3.3	10	2.5	4.7	1.5	2.8	8.8	18.7	5.4	6.2	4.5	Ratio IC50 (SF-295 [16]): 2; Ratio IC50 (SF-295 [19]): 5.9; Ratio IC50 (L929 [27]): 2.1; Ratio IC50 (V79 [28]): 1.8
CC1(C)OC2=C(C(=O)C(=O)c3ccccc32)C1Nc1cccc(-c2cn(C[Se]c3ccccc3)nn2)c1 (configuration not stated)	0.34 µM	16.61%	0.23 µM	0.38 µM	1.13 µM	0.07 µM	1.39 µM	0.94 µM	0.2 µM	16.1	19.8	2.4	13.4	4.9	2.7	4.7	6.9	3.6	5.6	6	Activity (PC-3 [2]): 0.89%; IC50 [29]: 0.14 µM; Activity (PC-3 [4]): 0.91%; Ratio IC50 (HCT-116 [30]): 8; Ratio IC50 (HCT-116 [31]): 9.9; Activity (PC-3 [13]): 3.27%; Activity [32]: Active; Activity (PC-3 [8]): 0%; Ratio IC50 (HCT-116 [33]): 6.7; Activity (PC-3 [10]): 0%; Ratio IC50 (L929 [27]): 4; Ratio IC50 (V79 [28]): 2.9
[N-]=[N+]=NCC1CC2=C(O1)C(=O)c1ccccc1C2=O (configuration not stated)	0.35 µM	–	0.2 µM	0.39 µM	2.47 µM	0.31 µM	3.21 µM	2.15 µM	0.35 µM	7.9	10.3	5.5	6.9	12.3	6.1	6.1	9.1	8.2	7	16	IC50 [29]: 0.24 µM; Ratio IC50 (SF-295 [16]): 7; Ratio IC50 (HCT-116 [30]): 10.2; Ratio IC50 (SF-295 [19]): 9.1; Ratio IC50 (HCT-116 [31]): 13.3; Ratio IC50 (HCT-116 [33]): 8.9; Ratio IC50 (L929 [27]): 10.7; Ratio IC50 (V79 [28]): 6.3
